This note sets out measurements from article PMC12542962 (Science Advances, 2025).

The subject of test [1] is CRKP. In words: Time-dependent killing assay. As to conditions: TINA 20 μg/ml or imipenem 8 μg/ml alone, 24 hours. Format: cell-based, K. pneumoniae.
In test [2] the test system is CRKP. In words: Resistance development assay, 20 passages. Format: cell-based, K. pneumoniae. The conditions noted are these: Klebsiella pneumoniae. In a few lines: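 Log-phase CRKP clinical isolate diluted in LB broth containing imipenem, with or without test compound, and cultured at 37°C for serial passaging.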
The test system of test [3] is CRKP. In words: Lethal CRKP pneumonia model, survival. Format: in vivo, BALB/c mice. As to conditions: single dose; TINA 10 mg/kg, imipenem 8 mg/kg, or 10 + 8 mg/kg; n = 10. In a few lines: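 Female BALB/c mice (n = 10 per group) infected with 5 × 10^7 CFU CRKP. Thirty minutes later they were treated with PBS, test compound 10 mg/kg, imipenem 8 mg/kg, or test compound plus imipenem (10 + 8 mg/kg) as a single or double dose. Survival was followed for 7 days postinfection and cumulative survival calculated.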

In a further test the test system is CRKP, CRE, and CRAB. Kind of test: Acute pneumonia models, blood indicators, histology and inflammation. As to conditions: TINA 10 mg/kg or imipenem 8 mg/kg, single dose. Format: in vivo, BALB/c mice.

A word on the MIC: it is the lowest concentration found to suppress growth.

In brackets after ≈: the same amount, converted by molar mass. Where two headings read alike, the source gives them in different places.

`C[C@@H](O)[C@H]1C(=O)N2C(C(=O)O)=C(SCCN=CN)C[C@H]12` [Imipenem, imipenem]: in the test with CRKP [1], the “change in bacteria counts, monotherapy” value is “increased by two orders of magnitude in bacteria counts”. Further, the MIC is 2050 µg/mL (≈ 6.84 mM) in the test with CRKP [2] (read-out: MIC after 20 passages) and 64 µg/mL (≈ 0.214 mM) in the test on CRKP [2] (read-out: MIC before passaging). In addition, in the test with CRKP [3], the “survival rate at dpi 7” value is recorded as 30%. Also, the “effect of monotherapy on live bacteria in the lungs” value in the test on CRKP, CRE, and CRAB is recorded as “mere effects on eliminating live bacteria in the lungs”.
